Source: ChEMBL document CHEMBL1255424, “Antistaphylococcal activity of ACHN-490 tested alone and in combination with other agents by time-kill assay” (2010)
Converted amounts (≈) assume the structure as drawn.

Columns and labels:
Assay type in all cases: functional
Staphylococcus aureus [1] = assay: Antibacterial activity against vancomycin-susceptible Staphylococcus aureus after 24 hrs by modified broth macrodilution method
Method in brief: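 MICs determined in recent clinical MRSA isolates by a modified broth macrodilution method per CLSI recommendations, with 24 h incubation. Daptomycin tests used Mueller-Hinton broth supplemented with calcium. Value is the lowest inhibitory drug concentration.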

Staphylococcus aureus [2] = assay: Antibacterial activity against vancomycin-intermediate Staphylococcus aureus after 24 hrs by modified broth macrodilution method
Method in brief: (§1)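 MIC read after 24 h incubation by modified broth macrodilution, validated per CLSI recommendations, against recent clinical MRSA isolates (hospital- and community-acquired, hVISA, VISA, VRSA). Daptomycin tests ran in Mueller-Hinton broth with added calcium.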

Staphylococcus aureus [3] = assay: Antibacterial activity against vancomycin-hetero-intermediate Staphylococcus aureus after 24 hrs by modified broth macrodilution method; method in brief: as §1
Staphylococcus aureus [4] = assay: Antibacterial activity against vancomycin-resistant Staphylococcus aureus after 24 hrs by modified broth macrodilution method; method in brief: as §1
Staphylococcus aureus [5] = assay: Antibacterial activity against vancomycin-resistant Staphylococcus aureus isolate 557 after 24 hrs by modified broth macrodilution method; conditions: isolate 557, 24 h; method in brief: as §1
Staphylococcus aureus [6] = assay: Antibacterial activity against vancomycin-resistant Staphylococcus aureus isolate 509 after 24 hrs by modified broth macrodilution method; conditions: isolate 509, 24 h; method in brief: as §1
Staphylococcus aureus [7] = assay: Antibacterial activity against vancomycin-resistant Staphylococcus aureus isolate 1263 after 24 hrs by modified broth macrodilution method; conditions: isolate 1263, 24 h; method in brief: as §1
Staphylococcus aureus [8] = assay: Antibacterial activity against vancomycin-resistant Staphylococcus aureus isolate 1264 after 24 hrs by modified broth macrodilution method; conditions: isolate 1264, 24 h; method in brief: as §1
Staphylococcus aureus [9] = assay: Antibacterial activity against vancomycin-hetero-intermediate Staphylococcus aureus isolate 618 after 24 hrs by modified broth macrodilution method; conditions: isolate 618, 24 h; method in brief: as §1
Staphylococcus aureus [10] = assay: Antibacterial activity against vancomycin-hetero-intermediate Staphylococcus aureus isolate 873 after 24 hrs by modified broth macrodilution method; conditions: isolate 873, 24 h; method in brief: as §1
Staphylococcus aureus [11] = assay: Antibacterial activity against vancomycin-intermediate Staphylococcus aureus isolate 555 after 24 hrs by modified broth macrodilution method; conditions: isolate 555, 24 h; method in brief: as §1
Staphylococcus aureus [12] = assay: Antibacterial activity against vancomycin-intermediate Staphylococcus aureus isolate 1287 after 24 hrs by modified broth macrodilution method; conditions: isolate 1287, 24 h; method in brief: as §1
Staphylococcus aureus [13] = assay: Antibacterial activity against vancomycin-intermediate Staphylococcus aureus isolate 770 after 24 hrs by modified broth macrodilution method; conditions: isolate 770, 24 h; method in brief: as §1
Staphylococcus aureus [14] = assay: Antibacterial activity against vancomycin-intermediate Staphylococcus aureus isolate 1008 after 24 hrs by modified broth macrodilution method; conditions: isolate 1008, 24 h; method in brief: as §1
Staphylococcus aureus [15] = assay: Antibacterial activity against vancomycin-intermediate Staphylococcus aureus isolate 1009 after 24 hrs by modified broth macrodilution method; conditions: isolate 1009, 24 h; method in brief: as §1
Staphylococcus aureus [16] = assay: Antibacterial activity against vancomycin-intermediate Staphylococcus aureus isolate 1010 after 24 hrs by modified broth macrodilution method; conditions: isolate 1010, 24 h; method in brief: as §1
Staphylococcus aureus [17] = assay: Antibacterial activity against vancomycin-intermediate Staphylococcus aureus isolate 1011 after 24 hrs by modified broth macrodilution method; conditions: isolate 1011, 24 h; method in brief: as §1
Staphylococcus aureus [18] = assay: Antibacterial activity against vancomycin-intermediate Staphylococcus aureus isolate 1012 after 24 hrs by modified broth macrodilution method; conditions: isolate 1012, 24 h; method in brief: as §1
Staphylococcus aureus [19] = assay: Antibacterial activity against vancomycin-intermediate Staphylococcus aureus isolate 1013 after 24 hrs by modified broth macrodilution method; conditions: isolate 1013, 24 h; method in brief: as §1
Staphylococcus aureus [20] = assay: Antibacterial activity against vancomycin-intermediate Staphylococcus aureus isolate 1014 after 24 hrs by modified broth macrodilution method; conditions: isolate 1014, 24 h; method in brief: as §1
Staphylococcus aureus [21] = assay: Antibacterial activity against vancomycin-intermediate Staphylococcus aureus isolate 1015 after 24 hrs by modified broth macrodilution method; conditions: isolate 1015, 24 h; method in brief: as §1
Staphylococcus aureus [22] = assay: Antibacterial activity against vancomycin-intermediate Staphylococcus aureus isolate 1016 after 24 hrs by modified broth macrodilution method; conditions: isolate 1016, 24 h; method in brief: as §1
Staphylococcus aureus [23] = assay: Antibacterial activity against vancomycin-intermediate Staphylococcus aureus isolate 1017 after 24 hrs by modified broth macrodilution method; conditions: isolate 1017, 24 h; method in brief: as §1
Staphylococcus aureus [24] = assay: Antibacterial activity against vancomycin-intermediate Staphylococcus aureus isolate 511 after 24 hrs by modified broth macrodilution method; conditions: isolate 511, 24 h; method in brief: as §1
Staphylococcus aureus [25] = assay: Antibacterial activity against vancomycin-intermediate Staphylococcus aureus isolate 1003 after 24 hrs by modified broth macrodilution method; conditions: isolate 1003, 24 h; method in brief: as §1

**Q.** Which results are given for `CCCCCCCCCC(=O)N[C@@H](Cc1c[nH]c2ccccc12)C(=O)N[C@H](CC(N)=O)C(=O)N[C@@H](CC(=O)O)C(=O)N[C@@H]1C(=O)NCC(=O)N[C@@H](CCCN)C(=O)N[C@@H](CC(=O)O)C(=O)N[C@H](C)C(=O)N[C@@H](CC(=O)O)C(=O)NCC(=O)N[C@H](CO)C(=O)N[C@@H]([C@H](C)CC(=O)O)C(=O)N[C@@H](CC(=O)c2ccccc2N)C(=O)O[C@@H]1C`?
**A.** MIC (Staphylococcus aureus [1]): 0.25 mg/L (≈ 0.154 µM); MIC (Staphylococcus aureus [2]): 0.5 mg/L (≈ 0.309 µM); MIC (Staphylococcus aureus [3]): 0.5 mg/L (≈ 0.309 µM); MIC (Staphylococcus aureus [4]): 0.25 mg/L (≈ 0.154 µM); MIC (Staphylococcus aureus [5]): 0.25 mg/L (≈ 0.154 µM); MIC (Staphylococcus aureus [6]): 0.5 mg/L (≈ 0.309 µM); MIC (Staphylococcus aureus [7]): 0.5 mg/L (≈ 0.309 µM); MIC (Staphylococcus aureus [8]): 0.25 mg/L (≈ 0.154 µM); MIC (Staphylococcus aureus [9]): 1 mg/L (≈ 0.617 µM); MIC (Staphylococcus aureus [10]): 0.5 mg/L (≈ 0.309 µM); MIC (Staphylococcus aureus [11]): 4 mg/L (≈ 2.47 µM); MIC (Staphylococcus aureus [12]): 2 mg/L (≈ 1.23 µM); MIC (Staphylococcus aureus [13]): 0.5 mg/L (≈ 0.309 µM); MIC (Staphylococcus aureus [14]): 2 mg/L (≈ 1.23 µM); MIC (Staphylococcus aureus [15]): 2 mg/L (≈ 1.23 µM); MIC (Staphylococcus aureus [16]): 1 mg/L (≈ 0.617 µM); MIC (Staphylococcus aureus [17]): 1 mg/L (≈ 0.617 µM); MIC (Staphylococcus aureus [18]): 1 mg/L (≈ 0.617 µM); MIC (Staphylococcus aureus [19]): 2 mg/L (≈ 1.23 µM); MIC (Staphylococcus aureus [20]): 2 mg/L (≈ 1.23 µM); MIC (Staphylococcus aureus [21]): 1 mg/L (≈ 0.617 µM); MIC (Staphylococcus aureus [22]): 2 mg/L (≈ 1.23 µM); MIC (Staphylococcus aureus [23]): 1 mg/L (≈ 0.617 µM); MIC (Staphylococcus aureus [24]): 1 mg/L (≈ 0.617 µM); MIC (Staphylococcus aureus [25]): 2 mg/L (≈ 1.23 µM)
